Measured values: ChEMBL document CHEMBL1154842, “Synthesis, radiolabeling, and biological evaluation of (R)- and (S)-2-amino-3-[(18)F]fluoro-2-methylpropanoic acid (FAMP) and (R)- and (S)-3-[(18)F]fluoro-2-methyl-2-N-(methylamino)propanoic acid (NMeFAMP) as potential PET radioligands for imaging brain tumors” (J Med Chem, 2010)

Key:
[1] = Biodistribution in tumor of Fischer 344 rat bearing rat 9L cells at 20 uCi, iv after 30 mins; type: ADME, organism-based, Neoplasm; conditions: in vivo, 0.5 h
Method in brief: (§1)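 Male Fischer 344 rats (200–250 g) carrying intracranial 9L gliosarcoma (5×10^4 cells implanted stereotactically, 10–12 days growth), under ketamine:xylazine anaesthesia. About 20 μCi tracer in 0.5 mL sterile saline given via tail-vein catheter. Groups of 4–5 were killed by intracardiac KCl at 15 (NMeFAMP only), 30, 60 or 120 min. Tissues were weighed and gamma-counted, decay-corrected, and reported as %ID/g, mean ± SD.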

[2] = Ratio of drug level from tumor to brain of Fischer 344 rat bearing rat 9L cells at 20 uCi, iv after 120 mins; type: ADME, organism-based; conditions: in vivo, 2 h
Blood [3] = assay: Biodistribution in blood of Fischer 344 rat bearing rat 9L cells at 20 uCi, iv after 30 mins; type: ADME, organism-based; conditions: in vivo, 0.5 h; method in brief: as §1
Blood [4] = assay: Biodistribution in blood of Fischer 344 rat bearing rat 9L cells at 20 uCi, iv after 60 mins; type: ADME, organism-based; conditions: in vivo, 1 h; method in brief: as §1
Blood [5] = assay: Biodistribution in blood of Fischer 344 rat bearing rat 9L cells at 20 uCi, iv after 120 mins; type: ADME, organism-based; conditions: in vivo, 2 h; method in brief: as §1
Heart [6] = assay: Biodistribution in heart of Fischer 344 rat bearing rat 9L cells at 20 uCi, iv after 30 mins; type: ADME, organism-based; conditions: in vivo, 0.5 h; method in brief: as §1
Heart [7] = assay: Biodistribution in heart of Fischer 344 rat bearing rat 9L cells at 20 uCi, iv after 60 mins; type: ADME, organism-based; conditions: in vivo, 1 h; method in brief: as §1
Heart [8] = assay: Biodistribution in heart of Fischer 344 rat bearing rat 9L cells at 20 uCi, iv after 120 mins; type: ADME, organism-based; conditions: in vivo, 2 h; method in brief: as §1
Lung [9] = assay: Biodistribution in lung of Fischer 344 rat bearing rat 9L cells at 20 uCi, iv after 30 mins; type: ADME, organism-based; conditions: in vivo, 0.5 h; method in brief: as §1
Lung [10] = assay: Biodistribution in lung of Fischer 344 rat bearing rat 9L cells at 20 uCi, iv after 60 mins; type: ADME, organism-based; conditions: in vivo, 1 h; method in brief: as §1
Lung [11] = assay: Biodistribution in lung of Fischer 344 rat bearing rat 9L cells at 20 uCi, iv after 120 mins; type: ADME, organism-based; conditions: in vivo, 2 h; method in brief: as §1
Liver [12] = assay: Biodistribution in liver of Fischer 344 rat bearing rat 9L cells at 20 uCi, iv after 30 mins; type: ADME, organism-based; conditions: in vivo, 0.5 h; method in brief: as §1
Liver [13] = assay: Biodistribution in liver of Fischer 344 rat bearing rat 9L cells at 20 uCi, iv after 60 mins; type: ADME, organism-based; conditions: in vivo, 1 h; method in brief: as §1
Liver [14] = assay: Biodistribution in liver of Fischer 344 rat bearing rat 9L cells at 20 uCi, iv after 120 mins; type: ADME, organism-based; conditions: in vivo, 2 h; method in brief: as §1
Pancreas [15] = assay: Biodistribution in pancreas of Fischer 344 rat bearing rat 9L cells at 20 uCi, iv after 30 mins; type: ADME, organism-based; conditions: in vivo, 0.5 h; method in brief: as §1
Pancreas [16] = assay: Biodistribution in pancreas of Fischer 344 rat bearing rat 9L cells at 20 uCi, iv after 60 mins; type: ADME, organism-based; conditions: in vivo, 1 h; method in brief: as §1
Pancreas [17] = assay: Biodistribution in pancreas of Fischer 344 rat bearing rat 9L cells at 20 uCi, iv after 120 mins; type: ADME, organism-based; conditions: in vivo, 2 h; method in brief: as §1
Spleen [18] = assay: Biodistribution in spleen of Fischer 344 rat bearing rat 9L cells at 20 uCi, iv after 30 mins; type: ADME, organism-based; conditions: in vivo, 0.5 h; method in brief: as §1
Spleen [19] = assay: Biodistribution in spleen of Fischer 344 rat bearing rat 9L cells at 20 uCi, iv after 60 mins; type: ADME, organism-based; conditions: in vivo, 1 h; method in brief: as §1
Spleen [20] = assay: Biodistribution in spleen of Fischer 344 rat bearing rat 9L cells at 20 uCi, iv after 120 mins; type: ADME, organism-based; conditions: in vivo, 2 h; method in brief: as §1
Kidney [21] = assay: Biodistribution in kidney of Fischer 344 rat bearing rat 9L cells at 20 uCi, iv after 30 mins; type: ADME, organism-based; conditions: in vivo, 0.5 h; method in brief: as §1
Kidney [22] = assay: Biodistribution in kidney of Fischer 344 rat bearing rat 9L cells at 20 uCi, iv after 60 mins; type: ADME, organism-based; conditions: in vivo, 1 h; method in brief: as §1
Kidney [23] = assay: Biodistribution in kidney of Fischer 344 rat bearing rat 9L cells at 20 uCi, iv after 120 mins; type: ADME, organism-based; conditions: in vivo, 2 h; method in brief: as §1
Muscle tissue [24] = assay: Biodistribution in muscle of Fischer 344 rat bearing rat 9L cells at 20 uCi, iv after 30 mins; type: ADME, organism-based; conditions: in vivo, 0.5 h; method in brief: as §1
Muscle tissue [25] = assay: Biodistribution in muscle of Fischer 344 rat bearing rat 9L cells at 20 uCi, iv after 60 mins; type: ADME, organism-based; conditions: in vivo, 1 h; method in brief: as §1
Muscle tissue [26] = assay: Biodistribution in muscle of Fischer 344 rat bearing rat 9L cells at 20 uCi, iv after 120 mins; type: ADME, organism-based; conditions: in vivo, 2 h; method in brief: as §1
Bone [27] = assay: Biodistribution in bone of Fischer 344 rat bearing rat 9L cells at 20 uCi, iv after 30 mins; type: ADME, organism-based, Bone element; conditions: in vivo, 0.5 h; method in brief: as §1
Bone [28] = assay: Biodistribution in bone of Fischer 344 rat bearing rat 9L cells at 20 uCi, iv after 60 mins; type: ADME, organism-based, Bone element; conditions: in vivo, 1 h; method in brief: as §1
Bone [29] = assay: Biodistribution in bone of Fischer 344 rat bearing rat 9L cells at 20 uCi, iv after 120 mins; type: ADME, organism-based, Bone element; conditions: in vivo, 2 h; method in brief: as §1
[30] = Biodistribution in testis of Fischer 344 rat bearing rat 9L cells at 20 uCi, iv after 30 mins; type: ADME, organism-based; conditions: in vivo, 0.5 h; method in brief: as §1
[31] = Biodistribution in testis of Fischer 344 rat bearing rat 9L cells at 20 uCi, iv after 60 mins; type: ADME, organism-based; conditions: in vivo, 1 h; method in brief: as §1
[32] = Biodistribution in testis of Fischer 344 rat bearing rat 9L cells at 20 uCi, iv after 120 mins; type: ADME, organism-based; conditions: in vivo, 2 h; method in brief: as §1
[33] = rat, in vivo, iv, 1 h
[34] = rat, in vivo, iv, 1 h; remark: listed apart in the source
Brain = assay: Biodistribution in brain of Fischer 344 rat bearing rat 9L cells at 20 uCi, iv after 30 mins; conditions: in vivo, 0.5 h
[35] = Biodistribution in tumor of Fischer 344 rat bearing rat 9L cells at 20 uCi, iv after 30 mins; conditions: in vivo, 0.5 h
[36] = Ratio of drug level from tumor to brain of Fischer 344 rat bearing rat 9L cells at 20 uCi, iv after 60 mins; conditions: in vivo, 1 h

In the case of `C[C@](N)(C[18F])C(=O)O.Cl`, the Ratio [1] is reported as 38.2, the Ratio [2] is reported as 27.5 and the Drug uptake (Blood [3]) is reported as 0.28 % ID/g. It also gave a Drug uptake (Blood [4]) of 0.25 % ID/g, a Drug uptake (Blood [5]) of 0.16 % ID/g and a Drug uptake (Heart [6]) of 0.32 % ID/g. It also gave a Drug uptake (Heart [7]) of 0.34 % ID/g, a Drug uptake (Heart [8]) of 0.23 % ID/g and a Drug uptake (Lung [9]) of 0.37 % ID/g. It also gave a Drug uptake (Lung [10]) of 0.4 % ID/g, a Drug uptake (Lung [11]) of 0.23 % ID/g and a Drug uptake (Liver [12]) of 0.6 % ID/g. It also gave a Drug uptake (Liver [13]) of 0.65 % ID/g, a Drug uptake (Liver [14]) of 0.32 % ID/g and a Drug uptake (Pancreas [15]) of 2.96 % ID/g. It also gave a Drug uptake (Pancreas [16]) of 2.05 % ID/g, a Drug uptake (Pancreas [17]) of 1.17 % ID/g and a Drug uptake (Spleen [18]) of 0.72 % ID/g. For the same compound, the Drug uptake (Spleen [19]) was 0.71 % ID/g, the Drug uptake (Spleen [20]) was 0.39 % ID/g and the Drug uptake (Kidney [21]) was 3.47 % ID/g. For the same compound, the Drug uptake (Kidney [22]) was 2.96 % ID/g, the Drug uptake (Kidney [23]) was 2.09 % ID/g and the Drug uptake (Muscle tissue [24]) was 0.32 % ID/g. The Drug uptake (Muscle tissue [25]) was 0.52 % ID/g, the Drug uptake (Muscle tissue [26]) was 0.36 % ID/g and the Drug uptake (Bone [27]) was 0.23 % ID/g. It also gave a Drug uptake (Bone [28]) of 0.36 % ID/g, a Drug uptake (Bone [29]) of 0.26 % ID/g and a Drug uptake [30] of 0.15 % ID/g. The Drug uptake [31] was 0.17 % ID/g, the Drug uptake [32] was 0.16 % ID/g and the Drug uptake [33] was 0.1 % ID/g. The Drug uptake [34] was 2.82 % ID/g, the Drug uptake (Brain) was 0.06 % ID/g and the Drug uptake [35] was 2.46 % ID/g. It also gave a Ratio [36] of 28.6.
